Experimental data reported in ChEMBL document CHEMBL1148425, “New fatty acid oxidation inhibitors with increased potency lacking adverse metabolic and electrophysiological properties” (Bioorg Med Chem Lett, 2004).
One block for each compound: values may come before it.

Key:
[1] = Metabolic stability (% remaining at 30 mins) in human S9.; assay type: ADME; settings: human S9 fraction
How it was run: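 Incubated 30 min with human liver S9 (2 mg/mL protein, NADH added), n=2. Reported as % parent remaining.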

[2] = biological target: T1, Peroxisomal acyl-coenzyme A oxidase 1 (Rattus norvegicus) (UniProt P07872); assay: Inhibition of rat heart mitochondrial Palmitoyl-CoA oxidation at 30 uM
T1 sequence (whole entry): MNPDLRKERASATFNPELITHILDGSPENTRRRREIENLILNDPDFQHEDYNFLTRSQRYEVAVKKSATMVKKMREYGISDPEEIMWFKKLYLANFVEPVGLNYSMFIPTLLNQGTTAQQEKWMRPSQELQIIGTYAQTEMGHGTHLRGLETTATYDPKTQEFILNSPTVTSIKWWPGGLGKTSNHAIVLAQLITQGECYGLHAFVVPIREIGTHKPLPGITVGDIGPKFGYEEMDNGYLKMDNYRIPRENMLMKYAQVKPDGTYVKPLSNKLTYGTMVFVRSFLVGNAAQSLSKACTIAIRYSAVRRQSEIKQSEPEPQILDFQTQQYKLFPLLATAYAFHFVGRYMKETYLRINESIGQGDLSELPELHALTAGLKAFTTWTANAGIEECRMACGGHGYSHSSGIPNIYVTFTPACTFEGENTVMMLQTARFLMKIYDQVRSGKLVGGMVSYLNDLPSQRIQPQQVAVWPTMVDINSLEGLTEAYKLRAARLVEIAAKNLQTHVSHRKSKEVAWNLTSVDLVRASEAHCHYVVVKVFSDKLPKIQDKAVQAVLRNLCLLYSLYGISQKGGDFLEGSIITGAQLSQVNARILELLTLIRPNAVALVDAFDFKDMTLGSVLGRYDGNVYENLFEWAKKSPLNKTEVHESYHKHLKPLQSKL
How it was run: (§1)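 Rat heart mitochondrial preparations incubated with 1-[¹⁴C]-palmitoylCoA as the long-chain fatty acid oxidation substrate. Oxidation inhibition was reported as % inhibition at the listed test concentration, averaged from two or three measurements.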

[3] = organism: Cavia porcellus; assay: Electrophysiological effect on isolated guinea pig heart as change in S-H interval at 3 uM; assay type: functional
[4] = biological target: Cytochrome P450 2C9 (Homo sapiens, UniProt P11712); assay: Inhibition of cytochrome P450 2C9 (human)
[5] = organism: Cavia porcellus; assay: Electrophysiological effect on isolated guinea pig heart as change in H-V interval at 10 uM; assay type: functional
[6] = organism: Cavia porcellus; assay: Electrophysiological effect on isolated guinea pig heart as change in S-H interval at 10 uM; assay type: functional
[7] = Oral bioavailability in rat (dose 2 mg/kg); assay type: ADME, organism-based; settings: in vivo
[8] = organism: Cavia porcellus; assay: Electrophysiological effect on isolated guinea pig heart as change in H-V interval at 3 uM; assay type: functional
[9] = Total concentration in rat after 1 mg/kg i.v. administration in 24 hours; assay type: ADME, organism-based; design: dose 1 mg/kg, route intravenous; settings: in vivo, iv
[10] = Half life in rat after 2 mg/kg peroral administration; assay type: ADME, organism-based; design: dose 2 mg/kg, route oral; settings: in vivo, po
[11] = biological target: T2, Cytochrome P450 3A4 (Homo sapiens, UniProt P08684); assay: Inhibition of human cytochrome P450 3A4
[12] = Maximum concentration in rat after 2 mg/kg peroral administration; assay type: ADME, organism-based; design: dose 2 mg/kg, route oral; settings: in vivo, po
[13] = Clearance of compound in rat after 1 mg/kg i.v. administration; assay type: ADME, organism-based; design: dose 1 mg/kg, route intravenous; settings: plasma, iv, read-out: Clp
[14] = Time to reach maximum concentration in rat after 2 mg/kg peroral administration; 4-6; assay type: ADME, organism-based; design: dose 2 mg/kg, route oral; settings: in vivo, po
[15] = Total concentration in rat after 2 mg/kg peroral administration in 24 hours; assay type: ADME, organism-based; design: dose 2 mg/kg, route oral; settings: in vivo, po
[16] = Half life in rat after 1 mg/kg i.v. administration; assay type: ADME, organism-based; design: dose 1 mg/kg, route intravenous; settings: in vivo, iv
[17] = biological target: T3, Cytochrome P450 1A2 (Homo sapiens, UniProt P05177); assay: Inhibition of human cytochrome P450 1A2
T3 sequence (P05177 whole entry): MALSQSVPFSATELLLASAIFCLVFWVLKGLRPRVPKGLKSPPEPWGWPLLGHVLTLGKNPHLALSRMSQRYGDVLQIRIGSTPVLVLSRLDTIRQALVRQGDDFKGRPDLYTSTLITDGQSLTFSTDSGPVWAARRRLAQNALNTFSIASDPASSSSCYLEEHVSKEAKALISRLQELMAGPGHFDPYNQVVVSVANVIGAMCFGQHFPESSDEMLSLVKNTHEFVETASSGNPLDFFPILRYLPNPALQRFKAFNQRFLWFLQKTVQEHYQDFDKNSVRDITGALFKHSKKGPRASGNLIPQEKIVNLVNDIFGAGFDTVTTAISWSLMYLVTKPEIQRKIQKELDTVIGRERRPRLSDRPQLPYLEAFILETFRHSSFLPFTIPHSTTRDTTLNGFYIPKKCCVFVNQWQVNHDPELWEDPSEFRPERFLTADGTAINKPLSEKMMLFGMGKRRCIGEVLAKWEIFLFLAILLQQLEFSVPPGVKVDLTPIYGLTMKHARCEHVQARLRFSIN

[18] = organism: Cavia porcellus; assay: Electrophysiological effect on isolated guinea pig heart as change in coronary perfusion pressure at 10 uM; assay type: functional
[19] = Volume of distribution of compound in rat after 1 mg/kg i.v. administration; assay type: ADME, organism-based; design: dose 1 mg/kg, route intravenous; settings: in vivo, iv, read-out: Vdss
[20] = organism: Cavia porcellus; assay: Electrophysiological effect on isolated guinea pig heart as change in coronary perfusion pressure at 3 uM; assay type: functional
[21] = Time to reach maximum concentration in rat after 2 mg/kg peroral administration; assay type: ADME, organism-based; design: dose 2 mg/kg, route oral; settings: in vivo, po
[22] = biological target: T1, Peroxisomal acyl-coenzyme A oxidase 1 (Rattus norvegicus); assay: Inhibition of rat heart mitochondrial Palmitoyl-CoA oxidation at 100 uM; how it was run: as §1
[23] = biological target: T2, Cytochrome P450 3A4; assay: Inhibition of cytochrome P450 3A4 (human)

T2 sequence (P08684 whole entry): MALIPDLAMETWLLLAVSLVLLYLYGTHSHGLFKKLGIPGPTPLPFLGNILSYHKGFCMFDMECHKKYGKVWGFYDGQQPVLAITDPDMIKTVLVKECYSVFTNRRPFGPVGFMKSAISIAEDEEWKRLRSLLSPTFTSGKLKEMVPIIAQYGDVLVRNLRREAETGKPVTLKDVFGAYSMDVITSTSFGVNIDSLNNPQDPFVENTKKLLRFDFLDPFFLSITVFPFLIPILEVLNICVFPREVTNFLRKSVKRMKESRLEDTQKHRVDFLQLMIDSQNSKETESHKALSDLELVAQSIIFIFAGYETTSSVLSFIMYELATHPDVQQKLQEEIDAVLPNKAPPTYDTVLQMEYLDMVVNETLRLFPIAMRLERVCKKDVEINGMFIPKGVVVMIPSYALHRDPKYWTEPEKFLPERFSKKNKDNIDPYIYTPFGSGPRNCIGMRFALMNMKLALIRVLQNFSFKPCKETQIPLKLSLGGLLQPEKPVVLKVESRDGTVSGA
Sequence of Cytochrome P450 2C9 (P11712 whole entry): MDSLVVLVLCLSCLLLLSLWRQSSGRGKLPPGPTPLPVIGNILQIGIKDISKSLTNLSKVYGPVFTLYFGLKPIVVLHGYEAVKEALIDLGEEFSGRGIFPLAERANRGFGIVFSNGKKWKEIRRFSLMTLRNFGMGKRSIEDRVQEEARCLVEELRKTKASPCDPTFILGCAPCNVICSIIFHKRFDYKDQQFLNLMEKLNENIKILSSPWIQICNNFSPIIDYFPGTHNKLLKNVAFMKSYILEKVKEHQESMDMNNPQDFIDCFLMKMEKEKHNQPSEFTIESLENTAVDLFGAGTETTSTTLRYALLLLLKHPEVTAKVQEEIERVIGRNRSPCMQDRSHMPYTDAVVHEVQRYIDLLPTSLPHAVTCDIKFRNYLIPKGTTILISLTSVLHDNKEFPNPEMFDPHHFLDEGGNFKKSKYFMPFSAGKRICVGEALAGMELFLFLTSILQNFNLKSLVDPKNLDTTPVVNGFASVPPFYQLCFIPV

Structure (SMILES): Cc1nc2cc(OC[C@H](O)CN3CCN(CC(=O)Nc4ccc(Oc5ccccc5)cc4)CC3)ccc2s1
- remaining at 0.5 h [1]: 18%

Structure (SMILES): Cc1nc2cc(OC[C@H](O)CN3CCN(CC(=O)NCc4ccc(Cl)cc4)CC3)ccc2s1
- remaining at 0.5 h [1]: 16%

Structure (SMILES): Cc1nc2cc(OC[C@H](O)CN3CCN(CC(=O)Nc4ccccc4)CC3)ccc2s1
- remaining at 0.5 h [1]: 47%

Structure (SMILES): Cc1ccc(NC(=O)CN2CCN(C[C@@H](O)COc3ccc4sc(C)nc4c3)CC2)cc1
- remaining at 0.5 h [1]: 51%

Structure (SMILES): CCn1c2ccccc2c2cc(NC(=O)CN3CCN(C[C@@H](O)COc4ccc5sc(C)nc5c4)CC3)ccc21
- Delta S-H [3]: 0 ms
- IC50 [4]: > 100 µM
- Delta H-V [5]: 0 ms
- remaining at 0.5 h [1]: 62%
- Delta S-H [6]: 1 ms
- bioavailability [7]: 17.5%
- Delta H-V [8]: 0 ms
- AUC at 24 h [9]: 1320 ng·h/mL
- half-life [10]: 2.6 h
- IC50 [11]: 39 µM
- Cmax [12]: 26.3 ng/mL
- clearance [13]: 13.5 mL/min/kg
- Tmax [14]: 6 h
- AUC at 24 h [15]: 230 ng·h/mL
- half-life [16]: 3 h
- IC50 [17]: > 100 µM
- Delta CPP [18]: -0.4 mmHg
- Vd [19]: 3.4 L/kg
- Delta CPP [20]: 0.7 mmHg

Structure (SMILES): Cc1nc2cc(OC[C@H](O)CN3CCN(CC(=O)Nc4ccc(C(N)=O)cc4)CC3)ccc2s1
- inhibition [22]: 35%

Structure (SMILES): Cc1nc2cc(OC[C@H](O)CN3CCN(CC(=O)NCC4CCCCC4)CC3)ccc2s1
- remaining at 0.5 h [1]: 29%

Structure (SMILES): Cc1nc2cc(OC[C@H](O)CN3CCN(CC(=O)Nc4ccc(-c5ccccc5)cc4)CC3)ccc2s1
- Delta S-H [3]: 5 ms
- IC50 [4]: 30 µM
- remaining at 0.5 h [1]: 63%
- Delta H-V [8]: 0.5 ms
- IC50 [23]: 7.9 µM
- IC50 [17]: 31 µM
- Delta CPP [20]: -6.6 mmHg

Structure (SMILES): COc1ccc(NC(=O)CN2CCN(C[C@@H](O)COc3ccc4sc(C)nc4c3)CC2)cc1
- remaining at 0.5 h [1]: 41%

Structure (SMILES): Cc1nc2cc(OC[C@H](O)CN3CCN(CC(=O)Nc4cccc5[nH]ccc45)CC3)ccc2s1
- remaining at 0.5 h [1]: 35%

Further lines, with some results ahead:

- remaining at 0.5 h [1]: 14%
Structure (SMILES): Cc1nc2cc(OC[C@H](O)CN3CCN(CC(=O)N[C@@H](C)c4ccc5ccccc5c4)CC3)ccc2s1

- inhibition [2]: 16%
Structure (SMILES): Cc1nc2cc(OC[C@H](O)CN3CCN(CC(=O)Nn4nnc5ccccc54)CC3)ccc2s1

- remaining at 0.5 h [1]: 34%
Structure (SMILES): Cc1nc2cc(OC[C@H](O)CN3CCN(CC(=O)Nc4cc(Cl)c(Cl)c(Cl)c4)CC3)ccc2s1

- remaining at 0.5 h [1]: 12%
Structure (SMILES): Cc1nc2cc(OC[C@H](O)CN3CCN(CC(=O)Nc4cccc5cccnc45)CC3)ccc2s1

- remaining at 0.5 h [1]: 27%
Structure (SMILES): Cc1nc2cc(OC[C@H](O)CN3CCN(CC(=O)NCCc4ccccc4)CC3)ccc2s1

- IC50 [4]: > 100 µM
- remaining at 0.5 h [1]: 50%
- bioavailability [7]: 19.5%
- AUC at 24 h [9]: 313 ng·h/mL
- half-life [10]: 1.2 h
- IC50 [11]: 23 µM
- Tmax [21]: 0.83 h
- Cmax [12]: 26.1 ng/mL
- clearance [13]: 54.5 mL/min/kg
- AUC at 24 h [15]: 61.1 ng·h/mL
- half-life [16]: 1.4 h
- IC50 [17]: > 100 µM
- Vd [19]: 6.2 L/kg
Structure (SMILES): Cc1nc2cc(OC[C@H](O)CN3CCN(CC(=O)Nc4c(C)cccc4C)CC3)ccc2s1
- Delta S-H [3]: 3 ms
- Delta H-V [8]: 4 ms
- Delta CPP [20]: -8 mmHg

- inhibition [2]: 39%
Structure (SMILES): Cc1nc2cc(OC[C@H](O)CN3CCN(CC(=O)Nc4ccccc4-c4ccccc4)CC3)ccc2s1

- remaining at 0.5 h [1]: 25%
Structure (SMILES): Cc1nc2cc(OC[C@H](O)CN3CCN(CC(=O)Nc4ccc(Cl)c(C(F)(F)F)c4)CC3)ccc2s1

- inhibition [2]: 34%
Structure (SMILES): Cc1nc2cc(OC[C@H](O)CN3CCN(CC(=O)Nc4ccccc4Oc4ccccc4)CC3)ccc2s1

- remaining at 0.5 h [1]: 37%
Structure (SMILES): Cc1nc2cc(OC[C@H](O)CN3CCN(CC(=O)NC4CCCCC4)CC3)ccc2s1

- IC50 [4]: 24 µM
- remaining at 0.5 h [1]: 58%
- IC50 [23]: 37 µM
- IC50 [17]: 6 µM
Structure (SMILES): Cc1nc2cc(OC[C@H](O)CN3CCN(CC(=O)Nc4cccc(-c5ccccc5)c4)CC3)ccc2s1
- Delta S-H [3]: 3 ms
- Delta H-V [8]: 0 ms
- Delta CPP [20]: -4.3 mmHg

- remaining at 0.5 h [1]: 64%
Structure (SMILES): Cc1nc2cc(OC[C@H](O)CN3CCN(CC(=O)Nc4ccc(Oc5ccc(Cl)cc5)cc4)CC3)ccc2s1
